Assay results as given in ChEMBL document CHEMBL4813972, “A grafted peptidomimetic for EGFR heterodimerization inhibition: Implications in NSCLC models” (Eur J Med Chem, 2021).
Active and inactive are the calls of the source. The rule behind the calls is not given here.

What was measured:
A549 = experiment: Effect on HER2 expression in human A549 cells at 1 uM incubated for 40 hrs by Western blot analysis; assay type: functional, cell-based
[1] = Toxicity in Foxn1nu/Foxn1+ mouse xenografted with human Calu-3 cells assessed as effect on body weight at 8 mg/kg, IT(Intratumoral) administered thrice a week for 28 days and measured on day 28; assay type: organism-based; settings: in vivo, other, 672 h, time 28 day
[2] = target: T1, ErbB-2/ErbB-3 heterodimer (Homo sapiens) (UniProt P04626+P21860); experiment: Inhibition of HER2/HER3 dimerization in human Calu-3 cells incubated for 48 hrs by proximity ligation assay; assay type: cell-based
In short: (§1)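 A549 or Calu-3 cells (~1×10^4/well) on chamber slides, treated 48 h with 0.5 or 1 μM peptide. Controls: no compound, and one primary antibody omitted. Cells fixed in cold methanol, primary antibodies (EGFR, HER2, HER3) applied overnight at 4 °C, then PLA probes. Red fluorescence imaged at 40x and quantified over 3–6 fields.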

Mus musculus = experiment: In vivo inhibition of HER2/EGFR dimerization in human A549 cells harbouring KRAS mutant/wild type EGFR xenografted in Foxn1nu/Foxn1+ mouse by measuring reduction in red fluorescence at 6 mg/kg, iv administered twice a week for 5 weeks by proximity ligation assay; assay type: functional, organism-based
In short: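 Lung tumor sections from the A549-Red-FLuc i.v. metastasis mice (6 mg/kg i.v. twice weekly; sacrificed day 35). FFPE sections had citrate pH 6.0 antigen retrieval at 100 °C, peroxidase and serum blocking, primaries overnight at 4 °C, and PLA probes for EGFR:HER2 and HER2:HER3. Red fluorescence imaged at 40×.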

[3] = Toxicity in BALB/c mouse assessed as Ki-67 expression in CD8+ at 6 mg/kg, iv administered on day 0 and 10 and spleenocytes collected on day 13 and incubated for 48 hrs by flow cytometry analysis; assay type: organism-based; settings: in vivo, 360 h, time 15 day
In short: (§2)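 Female BALB/c mice given 6 mg/kg peptide in PBS i.v. (or PBS) on days 0 and 10, 12 mice in total. Splenocytes harvested day 13, RBC-lysed, and ≥2×10^6 cultured 48 h in RPMI/10% FBS with control media or peptide. Cells then stained for viability, CD3/CD4/CD8a and intracellular Ki67, and analyzed by flow cytometry.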

Calu-3 [4] = experiment: Antiproliferative activity against human Calu-3 cells overexpressing HER2 assessed as cell growth inhibition incubated for 72 hrs by cell titer glo assay; assay type: functional, cell-based; settings: Calu-3, 72 h
[5] = Toxicity in Foxn1nu/Foxn1+ mouse xenografted with human A549 cells harbouring KRAS mutant/wild type EGFR assessed as eosinophilic cytoplasm in lung at 6 mg/kg, iv administered twice a week for 5 weeks; settings: in vivo, 840 h
[6] = target: Epidermal growth factor receptor and ErbB2 (HER1 and HER2) (Homo sapiens) (UniProt P04626+P00533); experiment: Inhibition of HER2/EGFR dimerization in human Calu-3 cells incubated for 48 hrs by proximity ligation assay; assay type: cell-based; settings: dose 0.5-1 µM; in short: as §1
[7] = target: Receptor tyrosine-protein kinase erbB-2 (Homo sapiens) (UniProt P04626); experiment: Binding affinity to HER2 domain IV (unknown origin) by SPR analysis
[8] = Toxicity in BALB/c mouse assessed as Ki-67 expression in spleenocytes at 6 mg/kg, iv administered on day 0 and 10 and spleenocytes collected on day 13 and incubated for 48 hrs by flow cytometry analysis; assay type: organism-based; settings: in vivo, 360 h, time 15 day; in short: as §2
BT-474 = experiment: Antiproliferative activity against human BT-474 cells overexpressing HER2 assessed as cell growth inhibition incubated for 72 hrs by cell titer glo assay; assay type: functional, cell-based; settings: BT-474, 72 h
Calu-3 [9] = experiment: Antitumor activity in human Calu-3 cells xenografted in Foxn1nu/Foxn1+ mouse assessed as reduction in tumor growth at 8 mg/kg, IT(Intratumoral) administered thrice a week for 21 days and measured on day 21 relative to control; assay type: functional, organism-based; settings: time 21.0 day
[10] = target: T1, ErbB-2/ErbB-3 heterodimer (Homo sapiens); experiment: Inhibition of HER2/HER3 dimerization in human A549 cells incubated for 48 hrs by proximity ligation assay; assay type: cell-based; settings: dose 0.5-1 µM; in short: as §1

Chain of Receptor tyrosine-protein kinase erbB-2 (Homo sapiens) (P04626 whole entry, the tested form may be a part): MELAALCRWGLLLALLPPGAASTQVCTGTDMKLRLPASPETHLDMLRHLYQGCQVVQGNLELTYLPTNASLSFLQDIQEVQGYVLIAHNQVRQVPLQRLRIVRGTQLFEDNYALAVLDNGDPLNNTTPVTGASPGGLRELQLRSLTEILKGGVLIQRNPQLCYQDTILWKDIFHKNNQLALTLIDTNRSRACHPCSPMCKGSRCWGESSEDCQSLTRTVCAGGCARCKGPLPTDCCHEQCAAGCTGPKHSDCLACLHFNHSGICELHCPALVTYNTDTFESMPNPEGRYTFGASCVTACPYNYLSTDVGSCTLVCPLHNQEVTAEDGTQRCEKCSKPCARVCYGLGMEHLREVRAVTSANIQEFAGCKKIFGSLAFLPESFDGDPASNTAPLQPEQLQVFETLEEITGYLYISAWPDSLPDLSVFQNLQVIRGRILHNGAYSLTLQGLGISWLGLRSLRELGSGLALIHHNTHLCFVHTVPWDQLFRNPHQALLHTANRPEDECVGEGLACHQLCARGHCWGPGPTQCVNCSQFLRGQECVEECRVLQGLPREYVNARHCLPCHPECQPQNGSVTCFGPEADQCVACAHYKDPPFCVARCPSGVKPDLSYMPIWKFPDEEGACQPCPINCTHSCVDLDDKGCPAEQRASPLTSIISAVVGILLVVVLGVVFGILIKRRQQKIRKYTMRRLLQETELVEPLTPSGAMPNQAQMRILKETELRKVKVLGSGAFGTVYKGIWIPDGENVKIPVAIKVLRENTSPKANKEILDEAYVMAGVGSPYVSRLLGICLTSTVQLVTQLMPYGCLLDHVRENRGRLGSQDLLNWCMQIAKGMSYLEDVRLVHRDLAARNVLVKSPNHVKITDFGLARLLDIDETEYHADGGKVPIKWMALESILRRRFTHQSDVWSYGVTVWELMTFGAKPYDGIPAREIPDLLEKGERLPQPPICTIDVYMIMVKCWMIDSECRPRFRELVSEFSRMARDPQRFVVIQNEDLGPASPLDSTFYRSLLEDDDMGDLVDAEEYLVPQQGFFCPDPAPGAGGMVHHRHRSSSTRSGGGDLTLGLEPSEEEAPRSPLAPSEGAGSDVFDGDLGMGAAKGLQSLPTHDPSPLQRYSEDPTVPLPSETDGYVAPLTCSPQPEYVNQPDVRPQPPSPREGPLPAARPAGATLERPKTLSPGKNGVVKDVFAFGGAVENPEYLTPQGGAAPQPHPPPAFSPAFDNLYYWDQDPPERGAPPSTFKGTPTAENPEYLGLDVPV

inhibition [2]: Dose-Dependent Effect
IC50 (Calu-3 [4]): 0.073 µM
inhibition [6]: Dose-Dependent Effect
Activity [7]: Dose-Dependent Effect
IC50 (BT-474): 0.28 µM
inhibition [10]: Dose-Dependent Effect
Structure (SMILES): CC[C@H](C)[C@H]1C(=O)NC(=O)[C@H](CCCNC(=N)N)NC(=O)C[C@@H](c2cccc3ccccc23)NC(=O)N[C@H]2CSSC[C@H](NC(=O)C[C@@H](c3cccc4ccccc34)NC(=O)[C@H](CCCNC(=N)N)NC(=O)[C@@H]3CCCN3C(=O)[C@@H]3CCCN13)C(=O)N[C@@H](Cc1ccccc1)C(=O)N1CCC[C@H]1C(=O)N[C@@H](CC(=O)O)C(=O)NC(=O)[C@H](CC(=O)O)NC(=O)[C@H](Cc1ccccc1)NC2=O
Activity (A549): inactive
Activity [1]: Non-Toxic
inhibition (Mus musculus): Active
Activity [3]: Non-Toxic
Activity [5]: Non-Toxic
Activity [8]: Non-Toxic
Activity (Calu-3 [9]): Active
